Measurements reported in paper PMC8359148 (ACS Omega, 2021).
“Also recorded” adds a separate entry of the source.

What was measured:
[1] = system: P. falciparum Dd2 cultures; assay: kinetic kill experiments; type: cell-based, Plasmodium falciparum; conditions: for EC50: Plasmodium falciparum, DD2, read-out: 5 × EC50
Outline: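 Asynchronous Dd2 cultures are exposed to test compound for 6, 12, 24 or 48 h at 0.15% DMSO, then washed three times in RPMI and resuspended in culture medium. Parasite growth is monitored daily for 96 h. DHA (50 nM) and atovaquone (6.6 nM) serve as controls.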

[2] = system: HepG2 (liver hepatocellular carcinoma) cells; assay: HepG2; type: cell-based, human; conditions: for selectivity index (SI): HepG2 EC50/EC50 Dd2 cells; for EC50: Homo sapiens, HepG2, read-out: EC50 HepG2
Outline: (§1)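 Dose–response EC50 values, each from three or more independent experiments. Dd2 and 3D7 runs use chloroquine as comparator. The selectivity index is calculated as HepG2 EC50 divided by Dd2 EC50.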

chemical stability = type: physicochemical
[3] = system: wild-type P. falciparum 3D7 cells; assay: dose–response assay against 3D7 cells; type: cell-based; conditions: Plasmodium falciparum, 3D7, read-out: EC50 3D7
Outline: as §1

[4] = system: tightly synchronized P. falciparum Dd2 cells; assay: developmental stage-specific action; type: cell-based, Plasmodium falciparum
Outline: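 Tightly synchronized Dd2 cultures are treated with 1.25 μM test compound at 6, 18, 30 or 42 HPI, with 0.1% DMSO-treated infected RBCs as negative control and DHA and atovaquone as positive controls. Every 12 h, Giemsa-stained smears are read. Flow cytometry samples are fixed in 4% paraformaldehyde/0.0075% glutaraldehyde, permeabilized with 0.25% Triton X-100, RNase-treated (50 μg/mL) and YOYO-1 stained; parasitemia is taken by flow cytometry.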

solubility = type: physicochemical
Outline: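 DMSO solubility is tested up to 100 mM, the highest concentration tested. For aqueous solubility, PBS is slowly titrated into 10 mM DMSO stock to give 100 μM, the highest concentration tested. Clarity is checked visually against a PBS standard at room temperature over 24 h.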

[5] = system: chloroquine-resistant P. falciparum Dd2 parasites; assay: SYBR Green I dose–response assay against Dd2 parasites; type: cell-based; conditions: Plasmodium falciparum, DD2, read-out: EC50 Dd2, chloroquine-resistant P. falciparum Dd2, three or more independent experiments
Outline: as §1

Structure (SMILES): CC[C@@]12C=C(C(=O)OC)n3c(c(c4ccccc43)CCN(C(=O)c3ccccn3)CCC1)[C@@H]2c1ccc(O)cc1 [Compound 30, methyl (11S,19S)-11-ethyl-19-(4-hydroxyphenyl)-15-(pyridine-2-carbonyl)-8,15-diazatetracyclo[9.6.2.0^2,7.0^8,18]nonadeca-1(18),2(7),3,5,9-pentaene-9-carboxylate]
- effect after 24 h treatment ([1]; 5× EC50, 24 h treatment, based on the 96 h time point): reduces parasitemia
- effect after 48 h treatment ([1]; 5× EC50, 48 h treatment): more dramatic parasitocidal effect
- kill rate ([1]; Dd2 cultures, 5 × EC50, treatment time required to kill): >24 h
- selectivity index (SI) [2]: >100
- EC50 [2]: > 25000 nM
- chemical stability in acidified PBS (chemical stability; 100 μM, PBS pH 2.0 (1.95), 24 h room temperature then 24 h 37 °C, TLC and NMR): no compound breakdown; also recorded: no degradation
- chemical stability in PBS pH 7.4 (chemical stability; 100 μM, PBS pH 7.4, 24 h room temperature then 24 h 37 °C, TLC and NMR): no compound breakdown; also recorded: no degradation
- chemical stability during NMR experiments (chemical stability; 100 °C for multiple hours): without showing compound breakdown
- EC50 [3]: 1190 ± 250 nM
- parasitemia (flow cytometry) ([4]; Dd2 cells treated at 6, 18 and 30 HPI, 5 x EC50): remarkable decrease in parasitemia
- effect on maturation when treated at 42 HPI ([4]; Dd2 cells treated at 42 HPI, 5 x EC50): did not inhibit maturation
- stage-specific activity ([4]; synchronized Dd2, 5 x EC50 (1.25 μM), treated at 6, 18, 30 and 42 HPI): prevents exit on the parasite from the schizont stage; also recorded: arrested at the late schizont stage; also recorded: do not advance beyond the late schizont stage; also recorded: act specifically on the trophozoite/schizont stage
- solubility at 24 h (solubility; PBS buffer, aqueous buffer, kinetic from dmso stock): ≥ 0.1 mM
- solubility (solubility; biological grade DMSO, organic solvent or mixture): ≥ 100 mM
- EC50 [5]: 250 ± 4 nM

Structure (SMILES): CC[C@@]12C=C(C(=O)OC)n3c(c(c4ccccc43)CCN(C(=O)c3cncc(Br)c3)CCC1)[C@@H]2c1ccc(O)cc1 [Compound 33, methyl (11S,19S)-15-(5-bromopyridine-3-carbonyl)-11-ethyl-19-(4-hydroxyphenyl)-8,15-diazatetracyclo[9.6.2.0^2,7.0^8,18]nonadeca-1(18),2(7),3,5,9-pentaene-9-carboxylate]
- selectivity index (SI) [2]: >38
- EC50 [2]: > 25000 nM
- EC50 [3]: 1700 ± 320 nM
- EC50 [5]: 650 ± 9 nM

Structure (SMILES): C[C@H]1[C@@H](O)O[C@@H]2O[C@@]3(C)CC[C@H]4[C@H](C)CC[C@@H]1[C@@]24OO3 [Dihydroartemisinin (DHA), Dihydroartemisinin, reference compound]
- EC50 [1]: 50 nM

Structure (SMILES): O=C1C(O)=C([C@H]2CC[C@H](c3ccc(Cl)cc3)CC2)C(=O)c2ccccc21 [atovaquone, reference compound]
- EC50 [1]: 6.6 nM
